Measured values from publication PMC3525873 (British Journal of Pharmacology, 2012).

Columns and labels:
[1] = test system: NFAT; test: GFP-NFAT translocation in RBL-2H3 cells; assay type: cell-based; details: 10 μM, thapsigargin 1 μM then 2 mM Ca2+ re-addition
Method in brief: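 RBL-2H3 cells electroporated with GFP-NFAT (20 μg DNA, 300 V, 275 μF) 12–18 h beforehand, on coverslips. In nominally Ca2+-free buffer, stores depleted with 1 μM thapsigargin for 5 min, then 2 mM CaCl2 added. Test compound at 10 μM in all buffers. Basal taken before depletion. Cells fixed in paraformaldehyde with DAPI-stained nuclei. Nuclear/cytosolic GFP intensity ratio measured; ≥18 cells per condition.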

[2] = biological target: T1, TRPC4beta (Homo sapiens, UniProt Q9UBN4); test: Fura-2 Ca2+ entry in HEK293 cells overexpressing TRPC4beta-YFP; assay type: cell-based
T1 sequence (Q9UBN4 1-893 isoform Q9UBN4-2): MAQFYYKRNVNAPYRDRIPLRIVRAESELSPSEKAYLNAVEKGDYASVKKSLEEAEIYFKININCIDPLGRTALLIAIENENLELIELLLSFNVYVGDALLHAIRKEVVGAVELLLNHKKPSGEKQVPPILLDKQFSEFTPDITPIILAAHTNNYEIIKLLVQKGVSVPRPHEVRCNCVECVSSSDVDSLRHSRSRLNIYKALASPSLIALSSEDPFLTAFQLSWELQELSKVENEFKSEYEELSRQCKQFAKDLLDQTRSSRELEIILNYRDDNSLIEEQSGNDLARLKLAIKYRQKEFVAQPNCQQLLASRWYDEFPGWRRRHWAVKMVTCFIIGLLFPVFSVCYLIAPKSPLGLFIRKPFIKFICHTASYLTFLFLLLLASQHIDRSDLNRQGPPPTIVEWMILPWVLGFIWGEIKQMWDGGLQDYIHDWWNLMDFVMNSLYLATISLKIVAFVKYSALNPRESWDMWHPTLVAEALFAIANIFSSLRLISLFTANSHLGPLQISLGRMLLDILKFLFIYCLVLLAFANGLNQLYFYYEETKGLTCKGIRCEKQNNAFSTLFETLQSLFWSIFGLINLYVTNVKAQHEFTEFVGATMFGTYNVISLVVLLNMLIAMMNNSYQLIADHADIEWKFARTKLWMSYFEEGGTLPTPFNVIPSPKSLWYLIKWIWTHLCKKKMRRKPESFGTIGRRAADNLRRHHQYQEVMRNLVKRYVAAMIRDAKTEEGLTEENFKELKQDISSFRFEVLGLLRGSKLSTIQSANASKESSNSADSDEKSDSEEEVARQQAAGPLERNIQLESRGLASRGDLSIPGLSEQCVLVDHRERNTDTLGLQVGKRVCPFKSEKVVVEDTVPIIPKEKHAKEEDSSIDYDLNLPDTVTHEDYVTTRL

[3] = biological target: T2, TRPC5 (Homo sapiens, UniProt Q9UL62); test: Fura-2 Ca2+ entry in HEK293 cells overexpressing YFP-TRPC5; assay type: cell-based
T2 sequence (Q9UL62 1-973): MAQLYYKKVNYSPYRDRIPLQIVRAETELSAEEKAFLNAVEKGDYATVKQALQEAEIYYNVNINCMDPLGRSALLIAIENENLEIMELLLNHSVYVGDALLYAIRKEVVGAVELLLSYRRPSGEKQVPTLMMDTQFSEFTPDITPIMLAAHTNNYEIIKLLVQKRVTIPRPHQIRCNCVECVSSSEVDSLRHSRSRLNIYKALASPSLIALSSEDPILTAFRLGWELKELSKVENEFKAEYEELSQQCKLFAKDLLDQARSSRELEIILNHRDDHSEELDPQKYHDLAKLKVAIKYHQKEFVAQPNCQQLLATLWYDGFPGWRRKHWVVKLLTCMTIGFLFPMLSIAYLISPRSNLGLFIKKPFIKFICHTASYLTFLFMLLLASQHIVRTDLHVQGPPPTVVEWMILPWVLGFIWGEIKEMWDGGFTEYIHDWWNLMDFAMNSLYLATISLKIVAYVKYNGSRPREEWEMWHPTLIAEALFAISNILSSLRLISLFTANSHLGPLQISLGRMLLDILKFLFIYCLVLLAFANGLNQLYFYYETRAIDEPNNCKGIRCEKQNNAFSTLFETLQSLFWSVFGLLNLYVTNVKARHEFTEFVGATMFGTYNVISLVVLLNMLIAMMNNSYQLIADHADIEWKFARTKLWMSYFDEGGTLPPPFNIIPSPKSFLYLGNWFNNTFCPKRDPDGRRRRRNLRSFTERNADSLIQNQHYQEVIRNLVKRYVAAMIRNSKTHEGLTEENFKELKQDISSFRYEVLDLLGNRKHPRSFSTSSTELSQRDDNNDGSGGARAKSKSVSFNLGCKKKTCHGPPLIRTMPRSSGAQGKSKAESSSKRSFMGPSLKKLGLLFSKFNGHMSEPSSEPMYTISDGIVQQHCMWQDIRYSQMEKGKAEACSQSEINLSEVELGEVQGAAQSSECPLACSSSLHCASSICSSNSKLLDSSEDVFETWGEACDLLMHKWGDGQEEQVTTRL

[4] = biological target: T3, TRPC6 (Mus musculus, UniProt Q61143); test: Fura-2 Ca2+ entry in HEK293 cells overexpressing GFP-TRPC6; assay type: cell-based, murine
T3 sequence (Q61143 1-930): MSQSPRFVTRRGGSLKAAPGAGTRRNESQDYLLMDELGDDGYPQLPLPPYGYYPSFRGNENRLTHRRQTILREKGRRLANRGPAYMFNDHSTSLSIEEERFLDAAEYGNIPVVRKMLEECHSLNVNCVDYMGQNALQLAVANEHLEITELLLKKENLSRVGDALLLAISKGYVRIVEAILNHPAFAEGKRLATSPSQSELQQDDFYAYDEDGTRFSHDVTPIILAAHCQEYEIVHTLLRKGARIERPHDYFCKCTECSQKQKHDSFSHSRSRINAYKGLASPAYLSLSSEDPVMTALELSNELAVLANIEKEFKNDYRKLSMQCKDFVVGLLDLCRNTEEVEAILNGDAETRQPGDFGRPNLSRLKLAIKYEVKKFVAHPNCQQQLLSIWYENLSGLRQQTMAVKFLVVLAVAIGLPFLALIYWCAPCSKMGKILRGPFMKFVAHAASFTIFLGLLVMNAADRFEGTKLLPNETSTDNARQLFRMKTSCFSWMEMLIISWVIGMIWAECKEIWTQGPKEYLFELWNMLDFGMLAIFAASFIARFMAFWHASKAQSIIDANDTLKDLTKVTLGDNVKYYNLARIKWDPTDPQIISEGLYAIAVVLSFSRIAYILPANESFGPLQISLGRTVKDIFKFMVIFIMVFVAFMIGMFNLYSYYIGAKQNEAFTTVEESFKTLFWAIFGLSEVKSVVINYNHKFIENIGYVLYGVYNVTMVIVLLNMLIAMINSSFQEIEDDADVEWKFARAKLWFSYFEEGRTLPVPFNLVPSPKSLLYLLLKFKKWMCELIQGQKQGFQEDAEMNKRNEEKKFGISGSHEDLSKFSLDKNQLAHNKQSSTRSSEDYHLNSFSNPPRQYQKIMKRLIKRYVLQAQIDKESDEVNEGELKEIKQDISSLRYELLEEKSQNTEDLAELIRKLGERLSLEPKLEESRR

Compound	Effect on NFAT translocation [1]	IC50 [2] [µM]	IC50 [3] [µM]	IC50 [4] [µM]
O=C(Nc1ccc(-n2nc(C(F)(F)F)cc2C(F)(F)F)cc1)c1ccncc1F [Pyr6, N-(4-(3,5-bis(trifluoromethyl)-1H-pyrazole-1-yl)phenyl)-3-fluoroisonicotinamide]	clearly inhibited NFAT translocation	> 10	> 10	> 10
Cc1ccc(S(=O)(=O)Nc2ccc(-n3nc(C(F)(F)F)cc3C(F)(F)F)cc2)cc1 [Pyr10, N-(4-(3,5-bis(trifluoromethyl)-1H-pyrazole-1-yl)phenyl)-4-methylbenzenesulfonamide]	failed to suppress NFAT activation significantly	> 10	> 10	> 10
